Experimental data from article PMC6172068 (Cancer Science, 2018).

Assay: Safety and tolerability
Assay type: in vivo, Japanese patients
Conditions: for Stomatitis / Subdural hematoma / Syncope / Thrombocytopenia / Tumor-associated fever / Vomiting / Anemia / Bone pain / Constipation / Corneal erosion / Cough / Diarrhea / Disseminated intravascular coagulation / Dysesthesia / Dysgeusia / ECG prolonged QT interval / Elevated ALT / Elevated AST / Elevated blood creatine phosphokinase / Elevated blood lactate dehydrogenase / Elevated liver enzymes (ALT, AST, and alkaline phosphatase) / Epistaxis / Febrile neutropenia / Headache / Hematoma / Hypertension / Hypokalemia / Hypotension / Hypoxia / Increased amylase / Insomnia / Lung infection / Nausea / Pleural effusion / Pneumonia / Pyrexia / Rash / Renal impairment / Sepsis / Somnolence: N = 24
In short: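 In this open-label study, once-daily oral dosing escalated 20–300 mg/d by Bayesian continual reassessment. DLTs were judged from Cycles 0 and 1, and MTD/RD came from the posterior mean DLT rate plus investigator assessment. Treatment-emergent AEs were graded by NCI-CTCAE v4.0 for seriousness, duration and relatedness. The safety analysis set comprised all patients given ≥1 dose.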

In the case of CCc1nc(C(N)=O)c(Nc2ccc(N3CCC(N4CCN(C)CC4)CC3)c(OC)c2)nc1NC1CCOCC1 [gilteritinib], the Stomatitis (Grade 1-2) is reported as 5 (20.8%) n (%), the Subdural hematoma (Grade 1-2) is reported as 1 (4.2%) n (%) and the Syncope (Grade 1-2) is reported as 0 n (%). The Thrombocytopenia (Grade 1-2) was 0 n (%), the Tumor-associated fever (Grade 1-2) was 2 (8.3%) n (%) and the Vomiting (Grade 1-2) was 2 (8.3%) n (%). For the same compound, the Anemia (Grade 3) was 2 (8.3%) n (%), the Bone pain (Grade 3) was 1 (4.2%) n (%) and the Constipation (Grade 3) was 0 n (%). The Corneal erosion (Grade 3) was 0 n (%), the Cough (Grade 3) was 0 n (%) and the Diarrhea (Grade 3) was 1 (4.2%) n (%). The Disseminated intravascular coagulation (Grade 3) was 3 (12.5%) n (%), the Dysesthesia (Grade 3) was 0 n (%) and the Dysgeusia (Grade 3) was 0 n (%). The “ECG prolonged QT interval” value (Grade 3) was 1 (4.2%) n (%), the “Elevated ALT” value (Grade 3) was 0 n (%) and the “Elevated AST” value (Grade 3) was 0 n (%). For the same compound, the “Elevated blood creatine phosphokinase” value (Grade 3) was 2 (8.3%) n (%), the “Elevated blood lactate dehydrogenase” value (Grade 3) was 1 (4.2%) n (%) and the “Elevated liver enzymes (ALT, AST, and alkaline phosphatase)” value (Grade 3) was 0 n (%). The Epistaxis (Grade 3) was 0 n (%), the Febrile neutropenia (Grade 3) was 3 (12.5%) n (%) and the Headache (Grade 3) was 0 n (%). For the same compound, the Hematoma (Grade 3) was 0 n (%), the Hypertension (Grade 3) was 0 n (%) and the Hypokalemia (Grade 3) was 1 (4.2%) n (%). The Hypotension (Grade 3) was 0 n (%), the Hypoxia (Grade 3) was 0 n (%) and the Increased amylase (Grade 3) was 1 (4.2%) n (%). For the same compound, the Insomnia (Grade 3) was 0 n (%), the Lung infection (Grade 3) was 1 (4.2%) n (%) and the Nausea (Grade 3) was 0 n (%). The Pleural effusion (Grade 3) was 0 n (%), the Pneumonia (Grade 3) was 3 (12.5%) n (%) and the Pyrexia (Grade 3) was 0 n (%). The Rash (Grade 3) was 0 n (%), the Renal impairment (Grade 3) was 0 n (%) and the Sepsis (Grade 3) was 1 (4.2%) n (%). The Somnolence (Grade 3) was 0 n (%), the Stomatitis (Grade 3) was 0 n (%) and the Subdural hematoma (Grade 3) was 0 n (%). For the same compound, the Syncope (Grade 3) was 2 (8.3%) n (%), the Thrombocytopenia (Grade 3) was 2 (8.3%) n (%) and the Tumor-associated fever (Grade 3) was 0 n (%). The Vomiting (Grade 3) was 0 n (%), the Anemia (Grade 4) was 0 n (%) and the Bone pain (Grade 4) was 0 n (%). For the same compound, the Constipation (Grade 4) was 0 n (%), the Corneal erosion (Grade 4) was 0 n (%) and the Cough (Grade 4) was 0 n (%). For the same compound, the Diarrhea (Grade 4) was 0 n (%), the Disseminated intravascular coagulation (Grade 4) was 0 n (%) and the Dysesthesia (Grade 4) was 0 n (%). The Dysgeusia (Grade 4) was 0 n (%), the “ECG prolonged QT interval” value (Grade 4) was 0 n (%) and the “Elevated ALT” value (Grade 4) was 0 n (%). For the same compound, the “Elevated AST” value (Grade 4) was 0 n (%), the “Elevated blood creatine phosphokinase” value (Grade 4) was 1 (4.2%) n (%) and the “Elevated blood lactate dehydrogenase” value (Grade 4) was 0 n (%). The “Elevated liver enzymes (ALT, AST, and alkaline phosphatase)” value (Grade 4) was 0 n (%), the Epistaxis (Grade 4) was 0 n (%) and the Febrile neutropenia (Grade 4) was 0 n (%). The Headache (Grade 4) was 0 n (%), the Hematoma (Grade 4) was 0 n (%) and the Hypertension (Grade 4) was 0 n (%). The Hypokalemia (Grade 4) was 0 n (%), the Hypotension (Grade 4) was 0 n (%) and the Hypoxia (Grade 4) was 0 n (%). For the same compound, the Increased amylase (Grade 4) was 0 n (%), the Insomnia (Grade 4) was 0 n (%) and the Lung infection (Grade 4) was 0 n (%). The Nausea (Grade 4) was 0 n (%), the Pleural effusion (Grade 4) was 0 n (%) and the Pneumonia (Grade 4) was 0 n (%). The Pyrexia (Grade 4) was 0 n (%), the Rash (Grade 4) was 0 n (%) and the Renal impairment (Grade 4) was 0 n (%). The Sepsis (Grade 4) was 0 n (%), the Somnolence (Grade 4) was 0 n (%) and the Stomatitis (Grade 4) was 0 n (%). For the same compound, the Subdural hematoma (Grade 4) was 0 n (%), the Syncope (Grade 4) was 0 n (%) and the Thrombocytopenia (Grade 4) was 2 (8.3%) n (%). The Tumor-associated fever (Grade 4) was 0 n (%), the Vomiting (Grade 4) was 0 n (%) and the Anemia (Grade 5) was 0 n (%). For the same compound, the Bone pain (Grade 5) was 0 n (%), the Constipation (Grade 5) was 0 n (%) and the Corneal erosion (Grade 5) was 0 n (%). The Cough (Grade 5) was 0 n (%), the Diarrhea (Grade 5) was 0 n (%) and the Disseminated intravascular coagulation (Grade 5) was 0 n (%). The Dysesthesia (Grade 5) was 0 n (%), the Dysgeusia (Grade 5) was 0 n (%) and the “ECG prolonged QT interval” value (Grade 5) was 0 n (%). For the same compound, the “Elevated ALT” value (Grade 5) was 0 n (%), the “Elevated AST” value (Grade 5) was 0 n (%) and the “Elevated blood creatine phosphokinase” value (Grade 5) was 0 n (%). The “Elevated blood lactate dehydrogenase” value (Grade 5) was 0 n (%), the “Elevated liver enzymes (ALT, AST, and alkaline phosphatase)” value (Grade 5) was 0 n (%) and the Epistaxis (Grade 5) was 0 n (%). The Febrile neutropenia (Grade 5) was 0 n (%), the Headache (Grade 5) was 0 n (%) and the Hematoma (Grade 5) was 0 n (%). The Hypertension (Grade 5) was 0 n (%), the Hypokalemia (Grade 5) was 0 n (%) and the Hypotension (Grade 5) was 0 n (%). For the same compound, the Hypoxia (Grade 5) was 0 n (%), the Increased amylase (Grade 5) was 0 n (%) and the Insomnia (Grade 5) was 0 n (%). For the same compound, the Lung infection (Grade 5) was 0 n (%), the Nausea (Grade 5) was 0 n (%) and the Pleural effusion (Grade 5) was 0 n (%). The Pneumonia (Grade 5) was 0 n (%), the Pyrexia (Grade 5) was 0 n (%) and the Rash (Grade 5) was 0 n (%). The Renal impairment (Grade 5) was 0 n (%), the Sepsis (Grade 5) was 0 n (%) and the Somnolence (Grade 5) was 0 n (%). The Stomatitis (Grade 5) was 0 n (%), the Subdural hematoma (Grade 5) was 1 (4.2%) n (%) and the Syncope (Grade 5) was 0 n (%). The Thrombocytopenia (Grade 5) was 0 n (%), the Tumor-associated fever (Grade 5) was 0 n (%) and the Vomiting (Grade 5) was 0 n (%). For the same compound, the “patients who experienced at least 1 AE” value (SAF, all doses) was 24 patients, the “patients with AEs resulting in permanent discontinuation of gilteritinib” value (all doses, 6 of 24 patients) was 25% and the “patients with serious AEs” value (all doses, 7 of 24 patients) was 29.2%. The “patients with drug-related grade ≥3 AEs” value (all doses, 9 patients) was 37.5%, the “Drug-related AE: pyrexia” value (all doses, n = 3/24) was 12.5% and the “grade ≥3 AE: disseminated intravascular coagulation” value (all doses, n = 3/24) was 12.5%. The “grade ≥3 AE: elevated blood creatine phosphokinase” value (all doses, n = 3/24) was 12.5%, the “grade ≥3 AE: febrile neutropenia” value (all doses, n = 3/24) was 12.5% and the “grade ≥3 AE: pneumonia” value (all doses, n = 3/24) was 12.5%. The “Drug-related AE: diarrhea” value (all doses, n = 4/24) was 16.7%, the “Drug-related AE: hypertension” value (all doses, n = 4/24) was 16.7% and the “Drug-related AE: stomatitis” value (all doses, n = 4/24) was 16.7%. For the same compound, the “Drug-related AE: thrombocytopenia” value (all doses, n = 4/24) was 16.7%, the “grade ≥3 AE: thrombocytopenia” value (all doses, n = 4/24) was 16.7% and the “Drug-related AE: renal impairment” value (all doses, n = 5/24) was 20.8%. For the same compound, the “Drug-related AE: elevated blood lactate dehydrogenase” value (all doses, n = 6/24) was 25%, the “Drug-related AE: elevated blood creatine phosphokinase” value (all doses, n = 7/24) was 29.2% and the “Drug-related AE: elevated liver enzyme levels” value (all doses, n = 8/24) was 33.3%. For the same compound, the “patients with grade ≥3 AEs” value (all doses, n = 16/24) was 66.7%, the “patients with at least 1 treatment-related AE” value (all doses, n = 22/24) was 91.7% and the “AE: febrile neutropenia” value (any grade, all doses, n = 5/24) was 20.8%. For the same compound, the “AE: hypertension” value (any grade, all doses, n = 5/24) was 20.8%, the “AE: renal impairment” value (any grade, all doses, n = 5/24) was 20.8% and the “AE: stomatitis” value (any grade, all doses, n = 5/24) was 20.8%. For the same compound, the “AE: diarrhea” value (any grade, all doses, n = 7/24) was 29.2%, the “AE: pyrexia” value (any grade, all doses, n = 7/24) was 29.2% and the “AE: elevated blood lactate dehydrogenase” value (any grade, all doses, n = 8/24) was 33.3%. The “AE: elevated blood creatine phosphokinase” value (any grade, all doses, n = 9/24) was 37.5%, the “AE: elevated liver enzymes (ALT, AST, alkaline phosphatase)” value (any grade, all doses, n = 9/24) was 37.5% and the “drug-related AE leading to treatment discontinuation: pneumonia” value (n = 2/24) was 8.3%. For the same compound, the “drug-related grade ≥3 AE: pneumonia” value (n = 2, 40 and 300 mg/d) was 8.3%, the “drug-related grade ≥3 AE: anemia” value (n = 2, 200 and 300 mg/d) was 8.3% and the “drug-related grade ≥3 AE: febrile neutropenia” value (n = 2, 200 and 300 mg/d) was 8.3%. The “drug-related grade ≥3 AE: increased blood creatine phosphokinase” value (n = 3, 200 and 300 mg/d) was 12.5%, the “drug-related grade ≥3 AE: thrombocytopenia” value (n = 4, 200 and 300 mg/d) was 16.7% and the “patients who experienced DLTs during Cycle 0 and Cycle 1” value (of the 24 patients in the SAF) was 3 patients. For the same compound, the “maximum tolerated dose (MTD)” value (once-daily oral, Bayesian CRM and investigator opinion) was 200 mg/day and the “recommended dose (RD)” value (once-daily oral, for subsequent studies) was 120 mg/day.
